Experiments:
[1] = Genotoxicity in Salmonella typhimurium TA1535 harboring pSK1002 assessed as survival at 0.25 mg/ml in presence of Sprague-Dawley rat liver S9 fraction after by SOS/umu assay relative to control; assay type: toxicity, organism-based; details: salmonella enterica subsp. enterica serovar typhimurium, read-out: Survival
[2] = Genotoxicity in Salmonella typhimurium TA1535 harboring pSK1002 assessed as survival at 0.125 mg/ml in presence of Sprague-Dawley rat liver S9 fraction after by SOS/umu assay relative to control; assay type: toxicity, organism-based; details: salmonella enterica subsp. enterica serovar typhimurium, read-out: Survival
[3] = Genotoxicity in Salmonella typhimurium TA1535 harboring pSK1002 assessed as umu gene induction at 0.5 mg/ml in presence of Sprague-Dawley rat liver S9 fraction after by SOS/umu assay relative to control; assay type: toxicity, organism-based; details: salmonella enterica subsp. enterica serovar typhimurium, read-out: FC
[4] = Genotoxicity in Salmonella typhimurium TA1535 harboring pSK1002 assessed as umu gene induction at 0.5 mg/ml in absence of Sprague-Dawley rat liver S9 fraction after by SOS/umu assay relative to control; assay type: toxicity, organism-based; details: salmonella enterica subsp. enterica serovar typhimurium, read-out: FC
[5] = Genotoxicity in Salmonella typhimurium TA1535 harboring pSK1002 assessed as survival at 0.5 mg/ml in presence of Sprague-Dawley rat liver S9 fraction after by SOS/umu assay relative to control; assay type: toxicity, organism-based; details: salmonella enterica subsp. enterica serovar typhimurium, read-out: Survival
[6] = Genotoxicity in Salmonella typhimurium TA1535 harboring pSK1002 assessed as survival at 0.5 mg/ml in absence of Sprague-Dawley rat liver S9 fraction after by SOS/umu assay relative to control; assay type: toxicity, organism-based; details: salmonella enterica subsp. enterica serovar typhimurium, read-out: Survival
[7] = Genotoxicity in Salmonella typhimurium TA1535 harboring pSK1002 assessed as survival at 0.004 mg/ml in absence of Sprague-Dawley rat liver S9 fraction after by SOS/umu assay relative to control; assay type: toxicity, organism-based; details: salmonella enterica subsp. enterica serovar typhimurium, read-out: Survival
[8] = Genotoxicity in Salmonella typhimurium TA1535 harboring pSK1002 assessed as survival at 0.002 mg/ml in presence of Sprague-Dawley rat liver S9 fraction after by SOS/umu assay relative to control; assay type: toxicity, organism-based; details: salmonella enterica subsp. enterica serovar typhimurium, read-out: Survival
[9] = Genotoxicity in Salmonella typhimurium TA1535 harboring pSK1002 assessed as survival at 0.016 mg/ml in absence of Sprague-Dawley rat liver S9 fraction after by SOS/umu assay relative to control; assay type: toxicity, organism-based; details: salmonella enterica subsp. enterica serovar typhimurium, read-out: Survival
[10] = Genotoxicity in Salmonella typhimurium TA1535 harboring pSK1002 assessed as umu gene induction at 0.25 mg/ml in presence of Sprague-Dawley rat liver S9 fraction after by SOS/umu assay relative to control; assay type: toxicity, organism-based; details: salmonella enterica subsp. enterica serovar typhimurium, read-out: FC
[11] = Genotoxicity in Salmonella typhimurium TA1535 harboring pSK1002 assessed as umu gene induction at 0.063 mg/ml in presence of Sprague-Dawley rat liver S9 fraction after by SOS/umu assay relative to control; assay type: toxicity, organism-based; details: salmonella enterica subsp. enterica serovar typhimurium, read-out: FC
[12] = Genotoxicity in Salmonella typhimurium TA1535 harboring pSK1002 assessed as survival at 0.25 mg/ml in absence of Sprague-Dawley rat liver S9 fraction after by SOS/umu assay relative to control; assay type: toxicity, organism-based; details: salmonella enterica subsp. enterica serovar typhimurium, read-out: Survival
[13] = Genotoxicity in Salmonella typhimurium TA1535 harboring pSK1002 assessed as umu gene induction at 0.001 mg/ml in absence of Sprague-Dawley rat liver S9 fraction after by SOS/umu assay relative to control; assay type: toxicity, organism-based; details: salmonella enterica subsp. enterica serovar typhimurium, read-out: FC
[14] = tested on: Plasmodium berghei; experiment: Antiplasmodial activity against Plasmodium berghei ANKA infected in mouse assessed as mouse survival time at 50 mg/kg/day, po for 4 consecutive days starting from 2 hrs post infection by MSF assay; assay type: functional
Method in brief: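 Swiss male mice (20 ± 2 g) infected i.p. with 10^7 P. berghei ANKA parasitized cells in 0.1 mL 0.9% saline (day 0). Oral dosing began 2 h post-infection and continued daily on days 0–3, five mice per batch. Test drugs were given at 50 mg/kg/day in water:DMSO and chloroquine diphosphate at 3 mg/kg/day; a vehicle control was included. Survival was checked daily, and parasitemia was read on day 4 by modified MSF assay.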

[15] = Genotoxicity in Salmonella typhimurium TA1535 harboring pSK1002 assessed as umu gene induction at 0.002 mg/ml in presence of Sprague-Dawley rat liver S9 fraction after by SOS/umu assay relative to control; assay type: toxicity, organism-based; details: salmonella enterica subsp. enterica serovar typhimurium, read-out: FC
[16] = Genotoxicity in Salmonella typhimurium TA1535 harboring pSK1002 assessed as umu gene induction at 0.25 mg/ml in absence of Sprague-Dawley rat liver S9 fraction after by SOS/umu assay relative to control; assay type: toxicity, organism-based; details: salmonella enterica subsp. enterica serovar typhimurium, read-out: FC
[17] = tested on: Plasmodium berghei; experiment: Antiplasmodial activity against Plasmodium berghei ANKA infected in mouse assessed as inhibition of parasitemia at 50 mg/kg/day, po for 4 consecutive days starting from 2 hrs post infection by MSF assay relative to control; assay type: functional
Method in brief: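 Swiss male mice (20 ± 2 g) infected ip with 10^7 P. berghei ANKA parasitized cells (day 0). Five per group dosed orally 2 h after infection and daily on days 0–3. Test compounds at 50 mg/kg/day in water:DMSO; chloroquine diphosphate at 3 mg/kg/day; vehicle controls. Parasitemia measured on day 4 by MSF assay; survival checked daily.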

[18] = tested on: Plasmodium falciparum; experiment: Antiplasmodial activity against multidrug-resistant Plasmodium falciparum C235 after 72 hrs by MSF assay; assay type: functional, organism-based; details: C235, 72 h
Method in brief: (§1)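 D6 and C235 strains from the Walter Reed Army Institute of Research were tested by the Malaria SYBR Green-I fluorescence assay.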

[19] = tested on: Plasmodium falciparum; experiment: Antiplasmodial activity against Plasmodium falciparum D6 after 72 hrs by MSF assay; assay type: functional, organism-based; details: D6, 72 h; method in brief: as §1
[20] = Solubility of the compound in DSPC:cholesterol:DSPE-PEG2000-Mal:DOPE-Rho lipid mixture at 250 uM; assay type: physicochemical
Method in brief: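 Compound added at 250 µM drug to the initial liposome lipid mixture (10 mM total lipid); precipitation and UV-visible absorbance above 300 nm assessed after encapsulation, removal of unencapsulated material and extraction with 1% w/v SDS in RPMI-A.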

[21] = tested on: Plasmodium berghei; experiment: Antiplasmodial activity against GFP-fused Plasmodium berghei sporozoites infected in human HepG2A16 cells treated simultaneously with infection by fluorescence microscopic analysis; assay type: functional, organism-based
Method in brief: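 HepG2-A16 cells (3 × 10^4/well, collagen-coated) infected with PbGFP sporozoites (5 × 10^3 to 1 × 10^4/well) and treated at the same time. Top concentration 10 µg/mL in DMEM, seven serial dilutions. Medium and compound renewed at 3 h and every 24 h. After 40 h at 37 °C: methanol fixation, anti-Plasmodium Hsp70 immunolabeling, Alexa 594 secondary, DAPI; high-content imaging.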

Row | SMILES | viability at 0.25 mg/ml [1] [%] | viability at 0.125 mg/ml [2] [%] | fold induction at 0.5 mg/ml [3] | fold induction at 0.5 mg/ml [4] | viability at 0.5 mg/ml [5] [%] | viability at 0.5 mg/ml [6] [%] | viability at 0.004 mg/ml [7] [%] | viability at 0.002 mg/ml [8] [%] | viability at 0.016 mg/ml [9] [%] | fold induction at 0.25 mg/ml [10] | fold induction at 0.063 mg/ml [11] | viability at 0.25 mg/ml [12] [%] | fold induction at 0.001 mg/ml [13] | MSD [14] [days] | fold induction at 0.002 mg/ml [15] | fold induction at 0.25 mg/ml [16] | solubility [20] | also measured
1 | Nc1ccc(N2CCC(NCCC(O)c3ccc(F)c4ccccc34)CC2)c(C(F)(F)F)c1 (stereo not drawn) | 118 | 107 | 0.1 | 0.1 | 118 | 68.2 | 38.7 | 116 | 28.3 | 0.1 | 0.4 | 48 | 1.1 | 3 | 1.4 | 0.2 |  | 
2 | COc1ccccc1C1=CCN(CCC(O)c2ccc(F)cc2)CC1 (stereo not drawn) | 73 | 88.5 | 1.3 | 2.3 | 82.1 | 19.4 | 104 | 87.2 | 106 | 1.1 | 0.9 | 92.3 | 1 | 6 | 1.1 | 1.3 | Insoluble | inhibition in vivo at 50 mg/kg/day [17]: ≤ 50%; IC50 [18]: 3690 nM; IC50 [19]: 3730 nM
3 | OC(CCN1CC=C(c2ccc(F)cc2)CC1)c1ccc2c(c1)OCO2 (stereo not drawn) | 96 | 99.6 | 0.9 | 0.9 | 87.1 | 81.4 | 114 | 108 | 92.5 | 1 | 0.9 | 128 | 0.5 |  | 1 | 0.7 |  | IC50 [21]: Not Active
4 | N#Cc1ccc(C(O)CCN2CC=C(c3ccc(F)cc3)CC2)cc1 (stereo not drawn) | 95.1 | 108 | 0.9 | 1.2 | 99.1 | 66.5 | 94.7 | 97.8 | 85.1 | 1.1 | 1.1 | 75.8 | 0.9 |  | 1.1 | 1.2 |  | 
5 | OC(CCN1CCN(c2ccccc2C(F)(F)F)CC1)c1ccc(F)c2ccccc12 (stereo in doubt; 55) | 95.4 | 100 | 0.4 | 0.7 | 168 | 175 | 52.1 | 120 | 94.7 | 0.7 | 0.8 | 207 | 0.7 | 8 | 0.5 | 0.1 | Insoluble | IC50 [21]: Not Active; IC50 [18]: 140 nM; IC50 [19]: 100 nM
6 | OC(CCN1CCN(c2ccc(F)cc2)CC1)c1ccc(F)c2ccccc12 (stereo not drawn) | 66.2 | 59.6 | 1.2 | 0.6 | 112 | 196 | 87.9 | 100 | 85.4 | 0.9 | 0.5 | 51.2 | 0.7 |  | 0.8 | 1.1 |  | 
7 | OC(CCN1CCN(c2ccccc2C(F)(F)F)CC1)c1ccc(F)cc1 (stereo not drawn) | 24.6 | 21.3 | 1.2 | 0.2 | 37.2 | 129 | 107 | 90.4 | 99.8 | 1.3 | 0.8 | 70.1 | 0.9 |  | 1 | 0.5 | Insoluble | 
